Assays:
LoVo = assay: Cytotoxicity against human LoVo cells by SRB method; assay type: functional, cell-based
In short: (§1)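 Adherent cells were grown in RPMI1640 with 10% FBS, 100 U/mL penicillin and 100 U/mL streptomycin, then plated and incubated for 24 h. They were exposed to test compounds at 10^-2 to 10^2 µM for 72 h. Growth inhibition was read by sulforhodamine B (SRB) staining and expressed as IC50, the mean of triplicate points. Adriamycin and taxotere were positive controls.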

HepG2 = assay: Cytotoxicity against human HepG2 cells by SRB method; assay type: functional, cell-based; in short: as §1
K562 = assay: Cytotoxicity against human K562 cells by WST-1 method
KB = assay: Cytotoxicity against human KB cells by SRB method; assay type: functional, cell-based; in short: as §1

Structure (SMILES): C=C1[C@@H]2CC[C@H]3[C@]4(C)C[C@H](O)C[C@](C)(CO)[C@H]4CC[C@]3([C@@H]2O)[C@H]1O
- IC50 (LoVo): 76.3 µM
- IC50 (HepG2): > 100 µM
- IC50 (K562): > 100 µM
- IC50 (KB): 69.6 µM

Structure (SMILES): COc1cccc2c1C(=O)c1c(O)c3c(c(O)c1C2=O)C[C@@](O)(C(=O)CO)C[C@@H]3O[C@H]1C[C@H](N)[C@H](O)[C@H](C)O1 [DOXORUBICIN]
- IC50 (LoVo): > 400 µM
- IC50 (HepG2): 0.06 µM
- IC50 (K562): 0.09 µM
- IC50 (KB): > 400 µM

Structure (SMILES): Cc1cc2c(c(C)c1CCO)C(=O)[C@@H](C)[C@@H]2O[C@@H]1O[C@H](CO)[C@@H](OC(=O)/C=C/c2ccc(O)cc2)[C@H](O)[C@H]1O
- IC50 (LoVo): 11.3 µM
- IC50 (HepG2): 8.69 µM
- IC50 (K562): 10.6 µM
- IC50 (KB): 14.2 µM

Structure (SMILES): Cc1cc2c(c(C)c1CCO)C(=O)[C@H](C)[C@@H]2O[C@@H]1O[C@H](CO)[C@@H](OC(=O)/C=C/c2ccc(O)cc2)[C@H](O)[C@H]1O
- IC50 (LoVo): > 400 µM
- IC50 (HepG2): 9.26 µM
- IC50 (K562): 9.57 µM
- IC50 (KB): 23.8 µM

Structure (SMILES): CC(=O)O[C@@]12CO[C@@H]1C[C@H](O)[C@@]1(C)C(=O)[C@H](O)C3=C(C)[C@@H](OC(=O)[C@H](O)[C@@H](NC(=O)OC(C)(C)C)c4ccccc4)C[C@@](O)([C@@H](OC(=O)c4ccccc4)[C@H]21)C3(C)C [DOCETAXEL]
- IC50 (LoVo): 0.00197 µM
- IC50 (KB): 0.00114 µM

Structure (SMILES): CC1(C)C[C@@H](O)C[C@]2(C)[C@@H]1[C@H](O)C[C@@]13C[C@@H](CC[C@H]12)[C@@](O)(CO)C3
- IC50 (LoVo): 91.7 µM
- IC50 (HepG2): 82.4 µM
- IC50 (K562): 81.9 µM
- IC50 (KB): 53.7 µM

Structure (SMILES): Cc1cc2c(c(C)c1CCO[C@@H]1O[C@H](CO)[C@@H](OC(=O)/C=C/c3ccc(O)cc3)[C@H](O)[C@H]1O)C(=O)[C@H](C)C2
- IC50 (LoVo): > 400 µM
- IC50 (HepG2): > 100 µM
- IC50 (K562): 64.6 µM
- IC50 (KB): 45.3 µM

Structure (SMILES): C=C1[C@@H]2CC[C@H]3[C@]4(C)C[C@H](O)C[C@](C)(CO)[C@H]4CC[C@]3(C2)[C@H]1O
- IC50 (LoVo): 20.3 µM
- IC50 (HepG2): > 100 µM
- IC50 (K562): > 100 µM
- IC50 (KB): 26.4 µM

Reference: ChEMBL document CHEMBL1144738, “Cytotoxic diterpenoids and sesquiterpenoids from Pteris multifida” (J Nat Prod, 2008)
